Assay [1] addresses T1, Neuronal acetylcholine receptor; alpha4/beta2 (Rattus norvegicus) (UniProt P09483+P12390). Briefly: In vitro inhibition of [3H]cytisine binding in rat brain tissue at Nicotinic acetylcholine receptor alpha4-beta2 at 100 uM. The class given is tissue-based.
In assay [2] the target is T1, Neuronal acetylcholine receptor; alpha4/beta2 (Rattus norvegicus). As to the kind of experiment: In vitro inhibition of [3H]cytisine binding in rat brain tissue at Nicotinic acetylcholine receptor alpha4-beta2. The following applies: concentration not given here. The class given is tissue-based. The gist of the method: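 Membranes were spun at 35 000g and resuspended. They were preincubated on ice for 5 min with test drug, then given 3.5 nM [3H]cytisine for 90 min at 2 °C. Nonspecific binding was taken with 1 mM (-)-nicotine. Drug concentrations were run in triplicate, with filtration and scintillation counting.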

The test system of assay [3] is Mus musculus. As to the kind of experiment: In vivo analgesic agonist activity after subcutaneous administration, using hotplate assay. It counts as functional. The following applies: sc. In a few lines: (§1)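 Male CD-1 mice (25-35 g) were dosed subcutaneously on the back at 10 mL/kg. Hotplate held at 52 °C; latency was timed to hind-paw lick or jump. Percent effect was calculated as (test − baseline latency)/(12 − baseline latency). ED50 with CI95 came from nonlinear regression of dose-response curves.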

For assay [4], the target named is T2, Neuronal acetylcholine receptor; alpha4/beta2 (Rattus norvegicus, UniProt P09483+P12390). As to the kind of experiment: In vitro binding affinity by inhibiting [3H]dopamine release in rat brain tissue at Nicotinic acetylcholine receptor alpha4-beta2. It counts as functional, tissue-based.
T2 sequence (P09483 whole entry): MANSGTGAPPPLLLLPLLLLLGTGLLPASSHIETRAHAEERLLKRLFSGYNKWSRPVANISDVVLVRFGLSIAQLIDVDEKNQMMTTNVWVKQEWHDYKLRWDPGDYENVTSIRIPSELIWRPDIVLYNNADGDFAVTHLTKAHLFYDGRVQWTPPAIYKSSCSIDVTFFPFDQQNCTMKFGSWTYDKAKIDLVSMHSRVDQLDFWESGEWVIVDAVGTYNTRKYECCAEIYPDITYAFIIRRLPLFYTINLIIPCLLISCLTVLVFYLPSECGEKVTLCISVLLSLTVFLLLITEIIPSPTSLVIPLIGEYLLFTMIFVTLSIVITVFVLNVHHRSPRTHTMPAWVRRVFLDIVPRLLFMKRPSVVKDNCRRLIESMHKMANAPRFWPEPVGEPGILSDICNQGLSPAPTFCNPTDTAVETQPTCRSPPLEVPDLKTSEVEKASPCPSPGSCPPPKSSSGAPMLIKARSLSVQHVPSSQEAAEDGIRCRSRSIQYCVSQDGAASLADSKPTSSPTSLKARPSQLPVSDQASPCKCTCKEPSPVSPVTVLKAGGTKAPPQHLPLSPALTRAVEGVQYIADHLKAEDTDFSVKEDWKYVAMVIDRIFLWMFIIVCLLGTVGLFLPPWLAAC
T2 sequence (P12390 whole entry): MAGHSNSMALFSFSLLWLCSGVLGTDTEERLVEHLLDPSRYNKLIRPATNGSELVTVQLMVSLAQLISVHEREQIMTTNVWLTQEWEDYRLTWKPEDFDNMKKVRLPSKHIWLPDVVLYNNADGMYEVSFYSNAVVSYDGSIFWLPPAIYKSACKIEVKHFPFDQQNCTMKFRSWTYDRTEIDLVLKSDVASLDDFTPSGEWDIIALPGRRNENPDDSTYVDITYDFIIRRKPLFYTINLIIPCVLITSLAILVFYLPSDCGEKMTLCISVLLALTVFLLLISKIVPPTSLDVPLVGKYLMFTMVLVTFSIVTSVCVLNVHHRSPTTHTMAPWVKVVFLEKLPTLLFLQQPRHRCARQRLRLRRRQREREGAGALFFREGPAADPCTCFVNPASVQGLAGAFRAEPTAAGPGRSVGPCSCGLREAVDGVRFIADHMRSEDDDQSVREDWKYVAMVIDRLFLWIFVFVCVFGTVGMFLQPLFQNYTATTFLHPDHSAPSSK
Assay [5] concerns the target T2, Neuronal acetylcholine receptor; alpha4/beta2. Briefly: In vitro binding affinity by inhibiting [3H]cytisine binding in rat brain tissue at Nicotinic acetylcholine receptor alpha4-beta2. It counts as tissue-based.
Assay [6] deals with Mus musculus. Briefly: In vivo analgesic agonist activity after subcutaneous administration, using tail-flick assay. The following applies: sc. It counts as functional. The gist of the method: (§2)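 Male CD-1 mice (25-35 g) were dosed subcutaneously on the back at 10 mL/kg. Tail-flick latency to a focused light beam was read by photocell as the mean of two trials, with a 12 s cutoff. Percent effect was (test − baseline)/(12 − baseline latency). ED50 with CI95 came from nonlinear regression of dose-response curves.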

The target of assay [7] is T2, Neuronal acetylcholine receptor; alpha4/beta2. As to the kind of experiment: in vitro binding affinity by inhibiting [3H]cytisine binding in rat brain tissue at Nicotinic acetylcholine receptor alpha4-beta2.
Assay [8] deals with Mus musculus. Briefly: In vivo analgesic activity was measured in mouse upon subcutaneous administration using tail-flick assay. The settings on record: sc. It counts as functional. In a few lines: as §2
(In hot-plate and tail-flick tests a longer latency is read as antinociception.)

The target of assay [9] is T2, Neuronal acetylcholine receptor; alpha4/beta2. Briefly: In vitro binding affinity by inhibiting [3H]dopamine release in rat brain tissue at aNicotinic acetylcholine receptor alpha4-beta2. The class given is functional, tissue-based. The gist of the method:
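Striatal slices (250 µm) from male Sprague-Dawley rats were loaded with 15 nM [3H]dopamine plus 0.1 mM ascorbic acid at 37 °C for 30 min in oxygenated Krebs-HEPES buffer pH 7.4, with domperidone present after loading. Slices were superfused with a 2 min test-drug pulse (S1), then 10 mM K+ for 2 min (S2). Five drug concentrations were used; S1/S2 fractional release ratios gave EC50.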

Assay [10] concerns Mus musculus. As to the kind of experiment: In vivo analgesic activity was measured in mouse upon subcutaneous administration using hotplate assay. The class given is functional. The following applies: sc. In a few lines:
as §1

Assay [11] addresses T1, Neuronal acetylcholine receptor; alpha4/beta2 (Rattus norvegicus). As to the kind of experiment: In vitro % inhibition of [3H]cytisine binding in rat brain tissue at Nicotinic acetylcholine receptor alpha4-beta2 at 100 uM. The class given is tissue-based.

Experimental findings from ChEMBL document CHEMBL1135501, “Synthesis and biological evaluation at nicotinic acetylcholine receptors of N-arylalkyl- and N-aryl-7-azabicyclo[2.2.1]heptanes” (J Med Chem, 2002) are described below.

The structures appear in SMILES notation.

The inhibition is the percentage by which the read-out fell short of the control. The low end stands for little suppression, the high end for strong suppression. Turning to `Ic1ccc(N2C3CCC2CC3)nc1`, the inhibition in [1] was less than 50%.

For the compound `c1ccc2nc(CN3C4CCC3CC4)ccc2c1`, in assay [2], the inhibition is less than 50%.

Broadly, the ED50 is the dose that gives a 50% effect, or the effect in half of the subjects. For orientation: EC50 means the concentration needed to bring the measured effect to its halfway point. A word on the Ki: it is the equilibrium dissociation constant of an inhibitor or competing ligand from its target. Low readings indicate higher affinity, high ones lower affinity. On to `Clc1ccc(CN2C3CCC2CC3)cn1`, for which the ED50 with Mus musculus [3] was determined as 12.2 mg/kg; in the assay on Mus musculus [6], 11.1 mg/kg. This compound also returned an EC50 in [4] of 79 nM. Besides, in [5], affinity was put at a Ki of 245 nM.

With `O=c1cccc2n1C[C@@H]1CNC[C@H]2C1` [CYTISINICLINE], the Ki in [7] worked out at 4.2 nM. In addition, the EC50 in [4] amounted to 8.8 nM.

The compound `c1cc(N2C3CCC2CC3)ccn1` came in with an inhibition in [1] of less than 50%.

In turn, `c1cc(CN2C3CCC2CC3)ccn1` had an inhibition in assay [1] of less than 50%.

The compound `c1ccc2ncc(N3C4CCC3CC4)cc2c1` returned an inhibition in assay [1] of less than 50%.

The compound `c1cncc(N2C3CCC2CC3)c1` gave an inhibition in assay [1] of less than 50%.

`c1cncc(CN2C3CCC2CC3)c1`: the ED50 came out at 12.4 mg/kg with Mus musculus [8] and 5.36 mg/kg in the assay with Mus musculus [10]. This compound registered an EC50 in assay [9] of 1.4 nM. This compound returned a Ki in assay [5] of 98 nM.

`COc1ccc(N2C3CCC2CC3)cn1`: the inhibition in [1] was less than 50%.

On to `Clc1ccc(C2CC3CCC2N3)cn1` (stereo in doubt; 1) [EPIBATIDINE], for which the results for the ED50 with Mus musculus [3] and in the assay on Mus musculus [6] were 0.00072 mg/kg and 0.00046 mg/kg, respectively.

Turning to `c1ccc(CN2C3CCC2CC3)nc1`, the Ki in assay [5] came out at 31300 nM.

Regarding `c1ccc2c(N3C4CCC3CC4)cncc2c1`, the inhibition in assay [1] is less than 50%.

As to `c1ccc(N2C3CCC2CC3)nc1`, the inhibition in assay [1] is less than 50%.

With `c1cncc(CCN2C3CCC2CC3)c1`, the Ki in [5] stood at 2230 nM.

For `Cc1ccc(N2C3CCC2CC3)cc1`, in assay [11], the inhibition was less than 50%.
